{"data": "Measurements gathered from unrelated publications", "target": "Serine/threonine-protein kinase Sgk3 (SGK3, Homo sapiens, UniProt Q96BR1)", "Residues used in one study (Q96BR1 1-496)": "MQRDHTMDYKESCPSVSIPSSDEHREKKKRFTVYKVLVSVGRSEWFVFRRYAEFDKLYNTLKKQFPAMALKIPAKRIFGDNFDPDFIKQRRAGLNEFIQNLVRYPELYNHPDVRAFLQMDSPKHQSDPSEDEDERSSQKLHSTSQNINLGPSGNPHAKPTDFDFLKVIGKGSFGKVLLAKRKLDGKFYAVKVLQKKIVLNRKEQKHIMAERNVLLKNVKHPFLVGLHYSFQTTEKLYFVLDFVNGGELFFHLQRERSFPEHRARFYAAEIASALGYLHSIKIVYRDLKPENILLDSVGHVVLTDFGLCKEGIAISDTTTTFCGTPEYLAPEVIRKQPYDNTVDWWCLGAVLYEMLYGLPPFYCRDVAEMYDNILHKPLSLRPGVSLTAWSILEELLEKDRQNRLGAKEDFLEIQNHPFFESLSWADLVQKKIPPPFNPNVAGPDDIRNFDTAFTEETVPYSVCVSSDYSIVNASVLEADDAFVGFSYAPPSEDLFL"}
{"Structure (SMILES)": "N[C@@H]1CCN(c2nccc(-c3cnn4ncccc34)n2)C1", "effect on": "binding", "concentration": "1 µM", "remaining binding [%]": 100}
{"Structure (SMILES)": "Cn1cc(Cl)c2c(Oc3c(F)cc(Nc4cc(Cl)nc(N)n4)cc3F)ccnc21", "effect on": "cell-free assay", "technique": "competition with immobilised ligand", "concentration": "0.1 µM", "remaining binding [%]": 90}
{"Structure (SMILES)": "COc1ncc2cc3ccccc3nc2c1C#N", "effect on": "cell-free assay", "technique": "competition with immobilised ligand", "concentration": "5 µM", "remaining binding [%]": 100}
{"Structure (SMILES)": "COc1ccnn2ncc(-c3ccnc(N(C)C)n3)c12", "effect on": "binding", "concentration": "1 µM", "remaining binding [%]": 95}
{"Structure (SMILES)": "O=C(NCC1CCOCC1)c1n[nH]cc1NC(=O)c1c(F)cccc1F", "effect on": "binding", "technique": "competition with immobilised ligand", "concentration": "1 µM", "remaining binding [%]": 78}
{"Structure (SMILES)": "CS(=O)(=O)c1cc(C2(NC(=O)c3cncc4c3cnn4-c3ccc(F)cc3)CC2)ccn1", "effect on": "cell-free assay", "technique": "competition with immobilised ligand", "concentration": "1 µM", "remaining binding [%]": 100}
{"Structure (SMILES)": "C[C@@H]1CCN(c2nccc(-c3cnn4ncccc34)n2)C1", "effect on": "binding", "concentration": "1 µM", "remaining binding [%]": 87}
{"Structure (SMILES)": "Cc1cnc(Nc2ccc(C(=O)N3CCC(N4CCCC4)CC3)cc2)nc1-c1cc2ccccc2s1", "effect on": "binding", "technique": "competition with immobilised ligand", "concentration": "1 µM", "remaining binding [%]": 7.3}
{"Structure (SMILES)": "CC1CCCN1c1nccc(-c2cnn3ncccc23)n1 (stereo not drawn)", "effect on": "binding", "concentration": "1 µM", "remaining binding [%]": 86}
{"Structure (SMILES)": "CNC(=O)[C@@H]1CC[C@@H](n2c(-c3ccc4cnccc4c3)nc3ccc(C(=O)NCc4cccc(C(N)=O)c4)cc32)C1", "effect on": "binding", "technique": "competition with immobilised ligand", "concentration": "1 µM", "remaining binding [%]": 82}
{"Structure (SMILES)": "O=C(c1ccc(Nc2nccc(-c3cc4ccccc4s3)n2)cc1)N1CCC(N2CCCC2)CC1", "effect on": "binding", "technique": "competition with immobilised ligand", "concentration": "1 µM", "remaining binding [%]": 19}
{"Structure (SMILES)": "CN(CCCC(F)(F)F)c1nccc(-c2cnn3ncccc23)n1", "effect on": "binding", "concentration": "1 µM", "remaining binding [%]": 97}
{"Structure (SMILES)": "Nc1ncc2c(n1)-c1c([nH]c3ccc(C#CC4CC4)cc13)CCCC2", "effect on": "binding", "technique": "competition with immobilised ligand", "concentration": "1 µM", "remaining binding [%]": 100}
{"Structure (SMILES)": "COCCOc1nc(-c2ccc(Cl)nc2)nc2c1CN(C(=O)c1ncn3ccccc13)CC2", "effect on": "cell-free assay", "technique": "competition with immobilised ligand", "concentration": "0.1 µM", "remaining binding [%]": 100}
{"Structure (SMILES)": "COc1cnc(Nc2cccc(S(N)(=O)=O)c2)nc1N1CCN(c2ccccc2)CC1", "effect on": "binding", "technique": "competition with immobilised ligand", "concentration": "1 µM", "remaining binding [%]": 72}
{"Structure (SMILES)": "O=C(NCc1ncc(C(F)(F)F)cc1Cl)c1ccc2c(c1)C1(CCS(=O)(=O)CC1)[C@H](C1CC1)N2S(=O)(=O)c1ccc(F)cc1", "effect on": "cell-free assay", "technique": "competition with immobilised ligand", "concentration": "1 µM", "remaining binding [%]": 99}
{"Structure (SMILES)": "c1cncc(-c2cccc(Nc3nccc(NC4CCCCC4)n3)c2)c1", "effect on": "binding", "technique": "competition with immobilised ligand", "concentration": "10 µM", "remaining binding [%]": 58}
{"Structure (SMILES)": "O=C(NCCCC1CCCCC1)c1ccc(CNC(=O)c2cnn(-c3ccccc3)c2C(F)(F)F)cc1", "effect on": "cell-free assay", "technique": "competition with immobilised ligand", "concentration": "0.1 µM", "remaining binding [%]": 92}
{"Structure (SMILES)": "O=C(c1ccc(Nc2ncc(Cl)c(-c3ccc(Cl)s3)n2)cc1)N1CCC(N2CCCC2)CC1", "effect on": "binding", "technique": "competition with immobilised ligand", "concentration": "1 µM", "remaining binding [%]": 4.7}
{"Structure (SMILES)": "COc1cccc(CNC(=O)c2nc3scc(COCc4ccc(C(=O)O)cc4)c3c(=O)[nH]2)c1", "effect on": "cell-free assay", "technique": "competition with immobilised ligand", "concentration": "1 µM", "remaining binding [%]": 69.2}
{"Structure (SMILES)": "F[C@@H]1CCN(c2nccc(-c3cnn4ncccc34)n2)C1", "effect on": "binding", "concentration": "1 µM", "remaining binding [%]": 89}
